Only some compounds are listed: those with a hit (about 1.9% of all), similar ones and a draw of the others.
CHRM5 antagonist: human M5 muscarinic receptor antagonists, primary screen, CHO cells, Fluo-8 calcium fluorescence | 0.59% of 360,000 active | AID 624040, 2012 | Muscarinic acetylcholine receptor M5 (Homo sapiens), P08912 | CHO-hM5 cells, ACh EC80 | inhibition, % at 3 µM;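 active = inhibition above a per-plate cutoff, the mean of that plate's test compounds plus 3 SD, cut at about 27% in these data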;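 also: 0% = acetylcholine EC80 with DMSO and 100% = DMSO without agonist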
Target sequence (P08912 whole entry, looked up): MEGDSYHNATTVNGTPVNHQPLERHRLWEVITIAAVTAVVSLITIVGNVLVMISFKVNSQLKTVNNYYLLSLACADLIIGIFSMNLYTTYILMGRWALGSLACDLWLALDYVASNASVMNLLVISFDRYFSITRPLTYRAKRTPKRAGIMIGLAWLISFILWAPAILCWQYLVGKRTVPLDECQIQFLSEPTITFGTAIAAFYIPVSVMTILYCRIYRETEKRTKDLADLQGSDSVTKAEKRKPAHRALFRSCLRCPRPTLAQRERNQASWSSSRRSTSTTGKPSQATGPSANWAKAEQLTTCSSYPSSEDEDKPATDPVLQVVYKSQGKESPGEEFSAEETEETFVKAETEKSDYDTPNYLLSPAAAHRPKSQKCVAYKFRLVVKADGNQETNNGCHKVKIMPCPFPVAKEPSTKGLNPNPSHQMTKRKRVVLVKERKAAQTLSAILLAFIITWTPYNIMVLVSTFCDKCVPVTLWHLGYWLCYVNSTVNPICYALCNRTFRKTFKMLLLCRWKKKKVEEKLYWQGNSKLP
M4 ag: human M4 muscarinic receptor agonists, primary screen, CHO-K1 cells, Fluo-8 calcium fluorescence. CHO-K1 hM4/Gqi5; vehicle 0%, full acetylcholine response 100%. activation, % at 3 µM. 0.14% of 360,000 active;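 active = activation above the run mean over all test wells plus 3 SD, cut at about 32% in these data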;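 also: peak over basal fluorescence ratio per well then scaled between controls; 0% = DMSO wells and 100% = acetylcholine at EC100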
CHRM5 PAM: human M5 muscarinic receptor positive allosteric modulators, primary screen, CHO-K1 cells, Fluo-8 calcium fluorescence; CHO-K1 hM5, ACh EC20 PAM; 0% = ACh EC20, 100% = ACh EC100; activation, % at 3 µM; 0.3% of 360,000 active;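 active = activation above the run cutoff, the mean activation of all test compounds plus 3 SD, cut at about 18% in these data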
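System: CHO-K1 cell line with stable human muscarinic M5 receptor expression | Also added: EC20 acetylcholine as agonist stimulus | Compound: One concentration, 3 µM final (nominal) | Timing: Fluo-8 loading 80 min at 37 °C plus 30 min room temperature | Measured by: Fluo-8 calcium dye fluorescence, kinetic read | Read-out basis: % activation, ACh-normalized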
M4 PAM: human M4 muscarinic receptor positive allosteric modulators, primary screen, CHO-K1 cells, Fluo-8 calcium fluorescence | 0.4% of 360,000 active | CHO-K1 hM4/Gqi5, ACh EC20; 0% = ACh EC20, 100% = maximal ACh | AID 624126, 2012 | activation, % at 3 µM | Muscarinic acetylcholine receptor M4 (Homo sapiens), P08173;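 active = activation above its plate's cutoff, the mean activation of sample wells plus 3 SD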
M5 ag: human M5 muscarinic receptor agonists, primary screen, CHO-K1 cells, Fluo-8 calcium fluorescence; Muscarinic acetylcholine receptor M5 (Homo sapiens), P08912; CHO-K1 hM5 cells; 0% DMSO wells, 100% maximal acetylcholine response; activation, % at 3 µM; 0.19% of 360,000 active;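 active = activation above the run's mean over test compounds plus 3 SD, cut at about 23% in these data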;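 also: signal is peak over basal fluorescence ratio across the kinetic read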
CHRM4 antagonist: human M4 muscarinic receptor antagonists, primary screen, CHO cells, Fluo-8 calcium fluorescence; Muscarinic acetylcholine receptor M4 (Homo sapiens), P08173; CHO-hM4 cells, ACh EC80; inhibition, % at 3 µM; 0.73% of 360,000 active; AID 624125, 2012;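 active = inhibition above its plate's cutoff, the mean inhibition of sample wells plus 3 SD, cut at about 27% in these data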;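 also: 0% = acetylcholine EC80 with DMSO and 100% = DMSO without agonist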
* marks the source's active call; other numbers are inactive results; ! = not confirmed by another sample.

SMILES | CHRM5 antagonist | M4 ag | CHRM5 PAM | M4 PAM | M5 ag | CHRM4 antagonist
Cc1ccc(C)c(S(=O)(=O)N2CCC(c3nc4c(nnn4Cc4ccc5c(c4)OCCO5)c(=O)[nH]3)CC2)c1 | 12 | 2 | -7 | -14 | -5 | 42*
CC(=O)O[C@]1(C(C)=O)CCC2C3C=C(C)C4=CC(=O)CC[C@]4(C)C3CC[C@@]21C (stereo partly specified) | -4 | 1 | 3 | 1 | -3 | -22
CCCCN1C(=O)N(c2ccc(Cl)cc2)C(C)(O)CC1(C)C (stereo unspecified) | 4 | -1 | 3 | 0 | -4 | -1
CCN(CC)C(=O)N1c2ccccc2Sc2ccccc21 | 9 | -2 | -6 | -4 | -9 | 2
COC(=O)C1=C(C)OC(N)=C(C#N)C1c1cc2cc(C)ccc2nc1Cl (stereo unspecified) | 23 | 22 | -19 | -9 | 26* | 8
CCCCNC(=O)c1ccc(NC(=O)CC2SC(N3CCCC3)=NC2=O)cc1 (stereo unspecified) | 0 | -1 | 2 | 6 | 4 | -3
Clc1cccc(NCc2ccccc2)n1 | 7 | 4 | -1 | 22* | -5 | 0
O=C(c1noc2c1CCCC2)N1CCN(c2ccc(F)cc2)CC1 | -1 | 3 | 3 | 3 | 2 | 29*
O=C(c1ccco1)N1CCN(Cc2cc(=O)c(OCc3ccccc3Cl)co2)CC1 | 11 | 1 | 2 | -1 | 0 | 10
CC(C)c1ccc(CC(=O)N2CCC2(C)C(=O)Nc2ccc3c(c2)OCO3)cc1 (stereo unspecified) | 5 | 12 | -8 | -3 | 5 | -11
CC(C)N(CCNC(=O)c1nn(Cc2ccccc2)c(=O)c2ccccc12)C(C)C | -7 | 1 | 2 | 2 | -7 | -4
O=C(C[n+]1cc(-c2ccc(Cl)cc2)n2c1CCC2)Nc1nc(-c2ccccc2)cs1 | 6 | 4 | -1 | -4 | -4 | -3
CC1(C)Cc2c(sc(NC(=O)c3ccc(C(=O)c4ccccc4)cc3)c2C(N)=O)C(C)(C)N1 | 32* | 16 | -8 | 0 | -6 | 10
COCCCN1CN(S(=O)(=O)c2ccc(C)cc2C)c2nc3ccccc3nc21 | -7 | 4 | 21* | 4 | 0 | -9
COc1ccc(CN(CCNC(=O)CCCCC(=O)NCCN(Cc2ccc(OC)cc2)C(C)C)C(C)C)cc1 | 48* | 0 | -31 | -63 | -21 | 82*
COc1ccc(N=C2C(=O)N3c4c(cccc42)C(C)=CC3(C)C)cc1 | -1 | 1 | -6 | 12 | 29* | 3
COc1ccc2cc3[n+](cc2c1OC)CCc1cc2c(cc1-3)OCO2 | -3 | 0 | -4 | -14 | 0 | 41*!
O=C(O)c1c(-c2ccccc2)cnc2ccccc12 | 2 | 1 | 2 | 4 | 0 | -21
COc1ccc(CN([C@H](CO)CC(C)C)S(=O)(=O)N(Cc2ccccc2)[C@H](CO)CC(C)C)cc1 | 18 | 17 | -32 | -10 | -1 | 41*
COc1cc(CN2C[C@@H](CO)O[C@@H](n3cnc4c(NCC(C)C)ncnc43)C2)cc(OC)c1OC | 17 | 2 | 2 | 17* | 2 | -11
O=C(/C=C/c1cc2ccccc2o1)c1ccccc1O | 5 | -1 | -8 | 8 | -10 | -12
CC(=O)CSc1ncnc2sc3c(c12)CCC(C)C3 (stereo unspecified) | -8 | -1 | 11 | 23* | -8 | -14
CCc1nn(-c2ccccc2)c2c1-c1cc(OC)c(OC)cc1C1(N2)C(=O)Nc2ccccc21 (stereo unspecified) | -6 | -2 | -3 | 13 | 5 | -1
CCn1c(=O)c(C(=O)NNC(=O)c2ccccc2Cl)c(O)c2ccccc21 | 5 | 54* | -1 | 2 | 14 | -7
CC(C)Oc1ccc(C(=O)NCCCNC(=O)c2ccccn2)cc1 | 3 | 1 | 2 | 7 | -3 | 2
SMILES | CHRM5 antagonist | M4 ag | CHRM5 PAM | M4 PAM | M5 ag | CHRM4 antagonist
CCOc1ccc(Nc2nc3ccccc3n2C)cc1 | 13 | 0 | -6 | -18 | -8 | -4
Cn1c(=O)[nH]c(=O)c2c1nc(Br)n2CCCO | -18 | 1 | 22* | 19 | 2 | 5
O=C(COc1ccccc1)Nc1cccc(-c2nc3cc4ccccc4cc3[nH]2)c1 | 18 | 14 | -22 | -22 | 1 | 30*
COc1ccc(N(C(=O)COc2ccccc2OC)S(=O)(=O)c2ccc(C)cc2)cc1 | -3 | 1 | 6 | 26* | -4 | -6
CCN1C(=O)[C@H]2[C@@H](c3ccc(-c4ccc(F)cc4)cc3)N[C@@](C)(C(=O)OC)[C@H]2C1=O | 0 | 3 | -4 | 1 | -3 | 7
COC(=O)c1cc(S(=O)(=O)NCCc2sccc2C)c[nH]1 | 11 | 3 | -5 | -4 | 1 | 2
CN(CC1COc2ccccc2O1)C(=O)c1cc(COc2c(F)cccc2F)on1 (stereo unspecified) | 6 | 6 | -2 | 3 | -4 | -8
CC(C)COc1ccc(-c2nnc(-c3ccncc3)o2)cc1 | 5 | 2 | 1 | 17 | 1 | 6
COCCC(=O)N1CCCC(CNS(=O)(=O)c2ccc(OC)cc2)C1 (stereo unspecified) | 6 | 1 | 2 | 2 | 5 | -5
CCC(C)Sc1cc(-c2nc3ccc(C)cn3c2NCc2ccccc2)ccc1OC (stereo unspecified) | 29*! | 15 | -39 | -13 | -2 | 72*
O=C(c1ccccc1)N(Cc1ccccc1)Cc1ccccc1 | -1 | 0 | 0 | -3 | -1 | 10
CCOc1ccccc1C(=O)OCC(=O)NCC1CCCCC1 | -6 | -3 | 2 | -9 | -5 | 42*
CCSC1=NSC2=NC(=O)/C(=C\c3coc4ccccc4c3=O)C(=N)N12 | 63* | 63* | -21 | -22 | 51* | 38*
C/C(=N/OC(=O)c1c(-c2ccccc2Cl)noc1C)c1cnccn1 | 4 | 4 | -33 | -21 | -15 | 34*
O=C(NCc1ccccc1)c1ccc(NC2=NC3CS(=O)(=O)CC3S2)cc1 (stereo unspecified) | 2 | 1 | 0 | 0 | -1 | 2

Assay outcomes (PubChem)
